Measured values gathered from unrelated publications.
Each line is one published result; the experiments were not run side by side.

| SMILES | system | setting | measurement | value |
| --- | --- | --- | --- | --- |
| CC(C)C[C@@H]1NC(=O)[C@H](C)NC(=O)[C@H](Cc2ccccc2)NCC2=CC=C(CN(C)C1=O)O2 | PAMPA | 100 µM, 17 h, pH 6.4 | Papp | 1.9 ×10⁻⁶ cm/s |
| O=C1CC[C@H](N2Cc3cc(N4CCN(CC5CCN(c6ccc([C@@H]7c8ccc(O)cc8CC[C@@H]7c7ccccc7)cc6)CC5)CC4)ccc3C2=O)C(=O)N1 | female Sprague-Dawley rat, plasma | intravenous, 5 mg/kg, fed | AUC(0-inf) | 11600 ng·h/mL |
| N#C[C@@]12C[C@@H]1[C@@H](n1cnc3c(N[C@@H](C4CCC4)C4CC4)nc(I)nc31)[C@H](O)[C@@H]2O | male Wistar rat, plasma | oral, 10 mg/kg | AUC(0-inf) | 349 ng·h/mL |
| Cc1c(C(=O)O)ccc2c3n(nc12)[C@@H]1[C@H](C3)N(CC2CC2)[C@@]2(C(=O)Nc3cc(Cl)ccc32)[C@H]1c1cccc(Cl)c1F | female minipig, plasma | oral, 2 mg/kg | Cmax | 900 nM |
| CCCCCCCc1[nH]c2ccccc2c(=O)c1O | PAMPA | 40 µM, 5 h, pH 7.4 | Papp | 1.2 to 4 ×10⁻⁶ cm/s |
| O=[N+]([O-])c1ccc2c(c1)S(=O)(=O)C=C2 | PAMPA-BBB | pH 7.4 | Papp | 3.98 ×10⁻⁶ cm/s |
| CC(C)C[C@@H]1NC(=O)CN(C)C(=O)[C@H](Cc2ccccc2)NCC2=CC=C(CNC1=O)O2 | PAMPA | 100 µM, 17 h, pH 6.4 | Papp | 1.3 ×10⁻⁶ cm/s |
| CC(C)Cc1ccc(C(C)C(=O)O)cc1 (stereo not drawn) | PAMPA-BBB | pH 7.4 | Papp | 11.6 ×10⁻⁶ cm/s |
| CC(C)NCC(O)COc1cccc2ccccc12 (stereo not drawn) | PAMPA | 40 µM, 5 h, pH 7.4 | Papp | 14.3 ×10⁻⁶ cm/s |
